The target in data set [1] is T1, NAD-dependent protein deacylase sirtuin-6 (Homo sapiens, UniProt Q8N6T7). Put plainly: Inhibition of SIRT6 (unknown origin) using Ac-RYQK(Ac)-AMC as substrate by Fluor de Lys assay.
The target in data set [2] is T1, NAD-dependent protein deacylase sirtuin-6. Put plainly: Binding affinity to SIRT6 (unknown origin) assessed as change in melting temperature at 40 uM by differential scanning fluorimetry.
Data set [3] has the same target. Put plainly: Binding affinity to SIRT6 (unknown origin) by surface plasmon resonance assay. For orientation: SPR reads the build-up and loss of mass on a sensor chip optically.
Data set [4] in a line: Toxicity in mouse assessed as effect on body weight. To be noted: in vivo. Put shortly: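 Normal (non-diabetic) mice were dosed, and blood glucose and body weight were tracked over the study.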
Data set [5] can be described thus: Toxicity in mouse model of type-2 diabetes mellitus assessed as effect on body weight at 7.5 to 30 mg/kg, ip. It is filed as organism-based. To be noted: in vivo. Put shortly:
(§1)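 High-fat-diet-fed mice served as the type 2 diabetes model. Compound was given by intraperitoneal injection, and blood glucose and body weight were followed over time.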

Data set [6] concerns Mus musculus. The data set is described as follows: Antidiabetic activity in mouse model of type-2 diabetes mellitus assessed as reduction in blood glucose at 7.5 to 30 mg/kg, ip. It counts as functional, organism-based. Put shortly:
as §1

Data set [7] deals with T2, NAD-dependent protein deacetylase sirtuin-3, mitochondrial (Homo sapiens, UniProt Q9NTG7).
T2 sequence (Q9NTG7 whole entry): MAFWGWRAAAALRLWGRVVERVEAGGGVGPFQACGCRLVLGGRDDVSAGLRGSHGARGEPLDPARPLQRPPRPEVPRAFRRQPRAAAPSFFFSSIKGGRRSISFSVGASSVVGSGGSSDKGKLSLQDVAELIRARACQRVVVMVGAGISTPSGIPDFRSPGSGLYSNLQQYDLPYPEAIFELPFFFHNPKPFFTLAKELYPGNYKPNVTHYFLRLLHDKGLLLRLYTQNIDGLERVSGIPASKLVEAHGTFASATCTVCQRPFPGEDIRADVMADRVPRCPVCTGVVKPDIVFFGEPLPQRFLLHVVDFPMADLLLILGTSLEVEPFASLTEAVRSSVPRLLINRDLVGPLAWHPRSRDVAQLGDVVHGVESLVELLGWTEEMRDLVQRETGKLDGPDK
Put plainly: Inhibition of SIRT3 (unknown origin). Put shortly: (§2)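 Each deacetylase was run in a Fluor de Lys (FDL) fluorogenic deacetylation assay as a selectivity screen, with compound tested at concentrations up to 200 μM. IC50 was estimated from the dose-response.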

Data set [8] deals with Histone deacetylase 2 (Homo sapiens, UniProt Q92769). Put plainly: Inhibition of HDAC2 (unknown origin). Put shortly:
as §2

Data set [9] has as its target Histone deacetylase 3 (Homo sapiens, UniProt O15379). The data set is described as follows: Inhibition of HDAC3 (unknown origin). Put shortly:
as §2

The target of data set [10] is Histone deacetylase 4 (Homo sapiens, UniProt P56524). The data set is described as follows: Inhibition of HDAC4 (unknown origin). Put shortly:
as §2

Data set [11] deals with T3, Polyamine deacetylase HDAC10 (Homo sapiens, UniProt Q969S8).
T3 sequence (Q969S8 whole entry): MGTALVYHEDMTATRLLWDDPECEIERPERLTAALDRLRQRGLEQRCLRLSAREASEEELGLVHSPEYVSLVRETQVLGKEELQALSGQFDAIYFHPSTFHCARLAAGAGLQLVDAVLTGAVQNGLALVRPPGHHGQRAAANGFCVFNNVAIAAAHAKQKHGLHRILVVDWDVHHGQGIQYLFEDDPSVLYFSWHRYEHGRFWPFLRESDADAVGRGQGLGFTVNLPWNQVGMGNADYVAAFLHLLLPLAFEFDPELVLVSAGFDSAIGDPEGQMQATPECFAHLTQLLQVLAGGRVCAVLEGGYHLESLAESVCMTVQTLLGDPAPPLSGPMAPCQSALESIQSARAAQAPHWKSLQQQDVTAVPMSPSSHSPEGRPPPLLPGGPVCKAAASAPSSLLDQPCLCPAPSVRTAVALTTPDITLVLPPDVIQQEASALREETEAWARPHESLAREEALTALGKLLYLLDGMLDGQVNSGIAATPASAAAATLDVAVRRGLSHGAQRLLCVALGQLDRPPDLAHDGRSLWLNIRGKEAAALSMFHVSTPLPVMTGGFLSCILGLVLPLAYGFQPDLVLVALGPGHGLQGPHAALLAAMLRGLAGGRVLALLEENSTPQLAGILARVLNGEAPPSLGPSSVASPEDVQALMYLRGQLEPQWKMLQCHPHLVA
The data set is described as follows: Inhibition of HDAC10 (unknown origin). Put shortly: as §2

Data set [12] concerns the target T4, Histone deacetylase 11 (Homo sapiens, UniProt Q96DB2).
T4 sequence (Q96DB2 whole entry): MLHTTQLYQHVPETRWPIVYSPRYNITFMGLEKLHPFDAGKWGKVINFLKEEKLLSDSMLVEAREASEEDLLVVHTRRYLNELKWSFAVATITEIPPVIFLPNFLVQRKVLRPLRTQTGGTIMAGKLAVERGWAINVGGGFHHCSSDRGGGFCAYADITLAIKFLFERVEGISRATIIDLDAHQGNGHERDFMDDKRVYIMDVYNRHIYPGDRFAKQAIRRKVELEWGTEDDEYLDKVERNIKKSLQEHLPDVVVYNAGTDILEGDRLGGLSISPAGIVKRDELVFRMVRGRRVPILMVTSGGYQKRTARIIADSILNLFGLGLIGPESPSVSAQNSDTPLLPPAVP
Put plainly: Inhibition of HDAC11 (unknown origin). Put shortly:
as §2

The target in data set [13] is T1, NAD-dependent protein deacylase sirtuin-6. The data set is described as follows: Inhibition of SIRT6 in human BxPC3 cells assessed as increase in H3K9Ac expression measured after 48 hrs by Western blot analysis. It is filed as cell-based. Particulars: BXPC-3. Put shortly:
(§3)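 BxPC-3 cells were exposed to 0.78, 1.56, 3.13, 6.25, 12.5 and 25 μM compound for 48 h. Histone H3K9ac and H3K18ac levels were then assessed by western blot, with β-actin as the loading control. Acetylation increase is read as cellular SIRT6 deacetylase inhibition.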
On the technique in general: A western blot detects proteins with antibodies after separation by electrophoresis.

For data set [14] the target is unchanged. Put plainly: Inhibition of SIRT6 in human BxPC3 cells assessed as increase in […] expression measured after 48 hrs by Western blot analysis. It counts as cell-based. Particulars: BXPC-3. Put shortly: as §3

pIC50, pKd: −log10 of the molar value. Calls of active or inactive are those of the source. No cut-off for these calls is given here. A value given as a limit tells only on which side of the number the result lay.

As usually defined, the pIC50 is the negative decadic logarithm of the IC50, by convention in mol/L. A high value points to a small IC50. As a reminder, the ΔTm is the shift of the melting midpoint relative to a reference. Broadly, the pKd is the Kd on a negative log10 scale, so that one unit is a factor of ten. Higher therefore signals a low Kd.

T1 sequence (Q8N6T7 whole entry): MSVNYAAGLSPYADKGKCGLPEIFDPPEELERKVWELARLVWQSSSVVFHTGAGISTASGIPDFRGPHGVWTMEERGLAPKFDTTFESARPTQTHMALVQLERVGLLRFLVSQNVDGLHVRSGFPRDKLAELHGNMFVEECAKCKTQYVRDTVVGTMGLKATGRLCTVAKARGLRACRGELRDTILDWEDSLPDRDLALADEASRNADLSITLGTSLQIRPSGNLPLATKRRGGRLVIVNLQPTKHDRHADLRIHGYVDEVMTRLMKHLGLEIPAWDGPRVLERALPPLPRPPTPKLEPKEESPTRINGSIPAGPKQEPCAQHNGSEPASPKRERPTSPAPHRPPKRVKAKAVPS
Sequence of Histone deacetylase 2 (Q92769 whole entry): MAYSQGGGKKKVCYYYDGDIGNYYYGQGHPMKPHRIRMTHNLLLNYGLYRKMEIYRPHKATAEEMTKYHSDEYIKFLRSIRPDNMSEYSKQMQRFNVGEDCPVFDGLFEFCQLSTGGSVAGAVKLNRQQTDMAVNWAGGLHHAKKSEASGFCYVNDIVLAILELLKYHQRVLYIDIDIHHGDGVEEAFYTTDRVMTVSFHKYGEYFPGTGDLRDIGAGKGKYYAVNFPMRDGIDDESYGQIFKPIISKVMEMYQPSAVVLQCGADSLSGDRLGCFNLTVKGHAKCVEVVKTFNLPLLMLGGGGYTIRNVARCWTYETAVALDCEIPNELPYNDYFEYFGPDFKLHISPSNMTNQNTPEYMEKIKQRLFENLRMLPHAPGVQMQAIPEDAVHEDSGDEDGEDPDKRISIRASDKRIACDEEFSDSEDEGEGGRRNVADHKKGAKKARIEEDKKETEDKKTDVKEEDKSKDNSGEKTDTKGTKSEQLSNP
Sequence of Histone deacetylase 3 (O15379 whole entry): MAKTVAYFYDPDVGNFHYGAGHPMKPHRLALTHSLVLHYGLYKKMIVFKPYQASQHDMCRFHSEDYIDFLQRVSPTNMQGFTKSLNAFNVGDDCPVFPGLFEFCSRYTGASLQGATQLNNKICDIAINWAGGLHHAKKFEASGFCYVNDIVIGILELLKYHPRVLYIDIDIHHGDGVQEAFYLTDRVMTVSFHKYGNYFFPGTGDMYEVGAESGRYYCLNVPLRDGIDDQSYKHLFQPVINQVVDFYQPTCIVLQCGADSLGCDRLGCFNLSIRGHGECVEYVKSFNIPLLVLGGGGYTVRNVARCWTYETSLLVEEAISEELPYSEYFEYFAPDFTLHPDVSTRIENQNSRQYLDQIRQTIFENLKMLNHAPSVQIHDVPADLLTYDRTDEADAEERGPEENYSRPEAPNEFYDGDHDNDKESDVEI
Sequence of Histone deacetylase 4 (P56524 whole entry): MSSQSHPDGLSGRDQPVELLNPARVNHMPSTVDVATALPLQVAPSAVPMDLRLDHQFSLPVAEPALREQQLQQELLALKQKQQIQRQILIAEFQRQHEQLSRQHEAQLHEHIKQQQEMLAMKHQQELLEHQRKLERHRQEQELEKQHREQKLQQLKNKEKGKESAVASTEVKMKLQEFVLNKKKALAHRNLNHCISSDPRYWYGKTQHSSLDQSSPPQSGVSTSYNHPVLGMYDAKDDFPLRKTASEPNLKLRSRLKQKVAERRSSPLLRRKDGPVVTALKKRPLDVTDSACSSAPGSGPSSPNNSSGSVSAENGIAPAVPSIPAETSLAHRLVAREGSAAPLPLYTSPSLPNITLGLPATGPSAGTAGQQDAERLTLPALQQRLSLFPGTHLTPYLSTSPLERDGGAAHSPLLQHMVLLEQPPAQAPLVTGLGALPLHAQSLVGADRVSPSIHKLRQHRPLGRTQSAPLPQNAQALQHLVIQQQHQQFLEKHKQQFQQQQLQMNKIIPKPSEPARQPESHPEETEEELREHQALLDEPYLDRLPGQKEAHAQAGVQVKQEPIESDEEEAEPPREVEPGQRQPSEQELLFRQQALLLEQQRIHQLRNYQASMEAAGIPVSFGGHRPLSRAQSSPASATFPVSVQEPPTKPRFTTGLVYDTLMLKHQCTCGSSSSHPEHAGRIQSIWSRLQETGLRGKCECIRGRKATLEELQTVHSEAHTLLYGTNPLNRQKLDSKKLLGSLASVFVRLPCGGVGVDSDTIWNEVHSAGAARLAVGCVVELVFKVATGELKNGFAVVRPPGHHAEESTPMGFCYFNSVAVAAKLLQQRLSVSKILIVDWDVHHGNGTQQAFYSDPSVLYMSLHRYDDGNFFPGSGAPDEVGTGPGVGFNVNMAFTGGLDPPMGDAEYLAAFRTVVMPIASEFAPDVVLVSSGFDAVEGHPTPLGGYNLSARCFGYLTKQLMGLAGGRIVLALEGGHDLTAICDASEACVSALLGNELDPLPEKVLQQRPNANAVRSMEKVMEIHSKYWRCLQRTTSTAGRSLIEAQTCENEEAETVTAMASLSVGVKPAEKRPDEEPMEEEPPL

As to `CN1CCN(c2ccc([N+](=O)[O-])c(N)c2)CC1`, the negative logarithm of the IC50 (pIC50) was 5.31 in data set [1]; under 3.70 in [7]; under 3.70 in data set [8]; under 3.70 in data set [9]; under 3.70 in data set [10]; under 3.70 in data set [11]. Also, the negative logarithm of the IC50 (pIC50) in [12] is under 3.70. The ΔTm in [2] was found to be 1.88 °C. The same compound had a negative logarithm of the Kd (pKd) in [3] of 5.01. Besides, the Activity entry in [4] and in data set [5] was “Non-Toxic” throughout. Besides, the result in [6] was Active. Moreover, the inhibition result in data set [13] and in data set [14] was “Dose-dependent effect” each time.

The record behind these values is ChEMBL document CHEMBL4622928, “Discovery of 5-(4-methylpiperazin-1-yl)-2-nitroaniline derivatives as a new class of SIRT6 inhibitors” (Bioorg Med Chem Lett, 2020).
